Assay results published in ChEMBL document CHEMBL4673248, “Discovery and Characterization of BAY 1214784, an Orally Available Spiroindoline Derivative Acting as a Potent and Selective Antagonist of the Human Gonadotropin-Releasing Hormone Receptor as Proven in a First-In-Human Study in Postmenopausal Women” (J Med Chem, 2020).
In brackets after ≈: the same amount, converted by molar mass.

How the values were obtained:
Rattus norvegicus = assay: Suppression of ovariectomized-induced increase in plasma luteinizing hormone level in po dosed Wistar Han rat measured up to 24 hrs; type: functional; details: time hrs <=24
Summary of the method: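 Ovariectomized rats given single oral doses, range 1 to 30 mg/kg. Plasma LH followed over time, with cetrorelix at 0.1 mg/kg sc as reference. ED50 calculated from the dose-response.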

[1] = target: T1, Gonadotropin-releasing hormone receptor (Homo sapiens, UniProt P30968); assay: Inhibition of Tag-lite green-labeled agonist binding to terbium fluorophore-labeled human N-terminal SNAP-tag GnRh receptor expressed in HEK293 cells assessed as equilibrium dissociation constant by TR-FRET assay; type: cell-based
T1 sequence (P30968 whole entry): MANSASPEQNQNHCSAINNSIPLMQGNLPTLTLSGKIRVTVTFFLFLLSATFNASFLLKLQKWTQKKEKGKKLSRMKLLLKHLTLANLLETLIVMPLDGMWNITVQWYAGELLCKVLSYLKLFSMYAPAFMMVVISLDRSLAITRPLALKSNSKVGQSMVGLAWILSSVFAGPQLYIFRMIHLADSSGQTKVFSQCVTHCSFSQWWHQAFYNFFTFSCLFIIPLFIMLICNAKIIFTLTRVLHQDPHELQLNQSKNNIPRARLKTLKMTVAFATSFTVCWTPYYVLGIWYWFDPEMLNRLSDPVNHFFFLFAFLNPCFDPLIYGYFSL

[2] = Clearance in dog hepatocytes; type: ADME, cell-based, Canis lupus familiaris, Hepatocyte
[3] = Clearance in dog liver microsomes; type: ADME, Canis lupus familiaris, Microsome
[4] = Fraction unbound in human plasma; type: ADME, cell-free
[5] = Clearance in rat liver microsomes at 1 uM measured upto 60 mins in presence of NADP generating system by LC-MS/MS analysis; type: ADME, Microsome; details: 1 h
[6] = Clearance in human hepatocytes; type: ADME, cell-based, Hepatocyte
[7] = Maximum oral bioavailability in dog hepatocytes; type: ADME, Canis lupus familiaris, Hepatocyte; details: read-out: Fmax
[8] = target: Voltage-gated inwardly rectifying potassium channel KCNH2 (Homo sapiens, UniProt Q12809); assay: Inhibition of human ERG expressed in HEK293 cells assessed as reduction in channel inward tail current by whole cell voltage clamp assay; type: cell-based
Chain of Voltage-gated inwardly rectifying potassium channel KCNH2 (Q12809 whole entry): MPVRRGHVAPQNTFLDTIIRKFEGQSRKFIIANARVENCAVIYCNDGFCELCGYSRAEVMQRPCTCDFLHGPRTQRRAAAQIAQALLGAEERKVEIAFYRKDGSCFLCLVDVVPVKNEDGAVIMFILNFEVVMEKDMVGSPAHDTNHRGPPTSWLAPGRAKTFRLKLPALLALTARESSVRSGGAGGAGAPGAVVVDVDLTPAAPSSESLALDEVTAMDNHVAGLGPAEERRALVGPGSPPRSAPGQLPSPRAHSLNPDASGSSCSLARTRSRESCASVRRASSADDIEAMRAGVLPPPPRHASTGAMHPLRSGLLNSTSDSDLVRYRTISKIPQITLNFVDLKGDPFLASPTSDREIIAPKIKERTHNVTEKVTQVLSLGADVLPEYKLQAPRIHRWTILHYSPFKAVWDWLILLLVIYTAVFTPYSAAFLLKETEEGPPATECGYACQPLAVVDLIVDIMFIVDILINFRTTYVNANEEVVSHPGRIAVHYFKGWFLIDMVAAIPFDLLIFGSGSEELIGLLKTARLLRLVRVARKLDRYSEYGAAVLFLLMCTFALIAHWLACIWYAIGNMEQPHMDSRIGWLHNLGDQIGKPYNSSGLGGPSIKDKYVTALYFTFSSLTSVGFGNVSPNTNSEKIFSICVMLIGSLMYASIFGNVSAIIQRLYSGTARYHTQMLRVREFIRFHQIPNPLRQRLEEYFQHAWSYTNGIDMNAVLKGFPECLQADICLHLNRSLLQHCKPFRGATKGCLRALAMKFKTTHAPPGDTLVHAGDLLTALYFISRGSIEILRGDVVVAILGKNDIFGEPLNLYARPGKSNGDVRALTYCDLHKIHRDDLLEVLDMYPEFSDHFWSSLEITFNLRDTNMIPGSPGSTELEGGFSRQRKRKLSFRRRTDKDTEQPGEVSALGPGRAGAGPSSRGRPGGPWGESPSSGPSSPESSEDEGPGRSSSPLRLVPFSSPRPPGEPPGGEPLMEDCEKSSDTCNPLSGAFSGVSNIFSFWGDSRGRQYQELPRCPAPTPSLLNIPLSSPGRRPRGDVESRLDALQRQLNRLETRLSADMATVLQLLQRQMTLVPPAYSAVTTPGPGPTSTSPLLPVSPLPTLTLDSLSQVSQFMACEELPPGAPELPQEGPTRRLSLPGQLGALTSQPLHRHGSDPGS

[9] = Aqueous solubility of compound at pH 6.5 incubated for 24 hrs under shaking condition by HPLC-MS/MS analysis; type: physicochemical; details: aqueous solution
Summary of the method: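 Compound from 1 mM DMSO solution, pH 6.5 buffer added, shaken 24 h at rt. Filtered, dissolved compound quantified by HPLC-MS/MS.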

[10] = target: T1, Gonadotropin-releasing hormone receptor; assay: Inhibition of Tag-lite green-labeled agonist binding to terbium fluorophore-labeled human N-terminal SNAP-tag GnRh receptor expressed in HEK293 cells assessed as dissociation constant by TR-FRET assay; type: cell-based
Cannabinoid receptor 1 = Cannabinoid receptor 1 (Homo sapiens, UniProt P21554); assay: Inhibition of CB1 receptor (unknown origin)
Chain of Cannabinoid receptor 1 (P21554 whole entry): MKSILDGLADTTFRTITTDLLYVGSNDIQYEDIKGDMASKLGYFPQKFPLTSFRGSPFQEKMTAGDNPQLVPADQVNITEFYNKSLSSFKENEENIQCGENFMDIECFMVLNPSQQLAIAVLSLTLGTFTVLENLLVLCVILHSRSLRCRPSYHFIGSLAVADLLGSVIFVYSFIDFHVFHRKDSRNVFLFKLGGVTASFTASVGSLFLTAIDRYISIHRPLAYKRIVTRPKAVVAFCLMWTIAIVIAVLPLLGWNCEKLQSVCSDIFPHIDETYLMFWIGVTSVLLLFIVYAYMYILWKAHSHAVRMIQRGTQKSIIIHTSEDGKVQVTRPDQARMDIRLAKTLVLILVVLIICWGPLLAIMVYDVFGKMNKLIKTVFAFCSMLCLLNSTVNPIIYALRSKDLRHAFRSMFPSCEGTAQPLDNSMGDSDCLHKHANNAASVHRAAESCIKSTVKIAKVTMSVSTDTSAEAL

[11] = Toxicity in postmenopausal woman at 5 to 450 mg, po administered as single dose using SMEDDS formulation; details: human, in vivo
[12] = Maximum oral bioavailability in rat liver microsomes based well stirred liver model at 1 uM measured after 2 to 60 mins in presence of NADP generating system by LC-MS/MS analysis; type: ADME, Microsome; details: time 2-60 min, read-out: Fmax
Cytochrome P450 3A4 [13] = target: T2, Cytochrome P450 3A4 (Homo sapiens, UniProt P08684); assay: Inhibition of CYP3A4 in human liver microsomes using […] as substrate by LC-MS/MS analysis; type: ADME
T2 sequence (P08684 whole entry): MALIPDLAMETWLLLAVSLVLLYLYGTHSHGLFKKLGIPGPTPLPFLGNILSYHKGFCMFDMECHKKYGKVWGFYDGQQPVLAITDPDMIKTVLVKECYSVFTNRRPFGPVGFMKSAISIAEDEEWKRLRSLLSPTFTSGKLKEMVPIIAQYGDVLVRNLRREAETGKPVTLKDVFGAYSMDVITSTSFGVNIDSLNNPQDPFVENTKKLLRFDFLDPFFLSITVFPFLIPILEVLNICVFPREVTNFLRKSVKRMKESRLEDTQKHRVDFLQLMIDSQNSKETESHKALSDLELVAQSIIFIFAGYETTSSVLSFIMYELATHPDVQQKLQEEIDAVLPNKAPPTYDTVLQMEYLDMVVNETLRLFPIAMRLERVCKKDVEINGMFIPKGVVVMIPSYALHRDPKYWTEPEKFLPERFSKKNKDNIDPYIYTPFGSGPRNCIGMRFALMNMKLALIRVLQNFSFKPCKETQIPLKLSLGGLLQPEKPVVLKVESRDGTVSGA

[14] = Efflux ratio of apparent permeability across basolateral to apical side over apical to basolateral side in human Caco2 cells at 2 uM measured after 2 hrs by LC-MS/MS analysis; type: ADME, cell-based; details: Caco-2
Summary of the method: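 Caco-2 monolayers grown 15 d, integrity checked by TEER. Compound 2 µM added apical or basolateral in FCS-free HEPES carbonate buffer pH 7.2, incubated 2 h at 37 °C. Both compartments sampled before and after, analysed by LC-MS/MS after MeOH precipitation. Papp computed from receiver peak area, surface area and time. Efflux ratio taken as Papp B–A/Papp A–B.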

Cytochrome P450 3A4 [15] = target: T2, Cytochrome P450 3A4; assay: Irreversible inhibition of CYP3A4 in human liver microsomes using midazolam as substrate; type: ADME
Homo sapiens = assay: Suppression of plasma luteinizing hormone level in postmenopausal woman at 300 mg, po administered as single dose using SMEDDS formulation by ECLIA relative to control; type: functional
[16] = Chemical stability of compound at pH 1 to 10 measured up to 24 hrs by UV-HPLC analysis; type: physicochemical; details: buffer, pH 1, 24 h
Summary of the method: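 10 mM DMSO stock diluted in MeCN, then into pH 1, 7 or 10 buffer. Held at 37 °C, HPLC-UV injections at 0, 1, 2 and 24 h. Recovery given as peak area relative to time zero.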

[17] = Intrinsic clearance in Han Wistar rat hepatocytes at 1 uM measured up to 90 mins by LC/MS/MS analysis; type: ADME, cell-based, Hepatocyte; details: Han Wistar, read-out: CLH (converted)
[18] = target: Mitogen-activated protein kinase 3 (Homo sapiens, UniProt P27361); assay: Inhibition of MAPK3 (unknown origin)
Chain of Mitogen-activated protein kinase 3 (P27361 whole entry): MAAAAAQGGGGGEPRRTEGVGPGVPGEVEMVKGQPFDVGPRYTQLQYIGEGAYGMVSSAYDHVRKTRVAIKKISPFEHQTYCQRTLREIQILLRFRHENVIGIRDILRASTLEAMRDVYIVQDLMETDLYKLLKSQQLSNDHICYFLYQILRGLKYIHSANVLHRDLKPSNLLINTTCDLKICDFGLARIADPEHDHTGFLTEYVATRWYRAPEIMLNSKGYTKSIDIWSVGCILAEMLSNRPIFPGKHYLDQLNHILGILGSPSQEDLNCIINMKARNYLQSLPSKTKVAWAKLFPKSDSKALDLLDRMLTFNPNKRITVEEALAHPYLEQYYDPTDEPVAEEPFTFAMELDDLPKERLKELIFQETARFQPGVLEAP

[19] = target: T1, Gonadotropin-releasing hormone receptor; assay: Inhibition of Tag-lite green-labeled agonist binding to terbium fluorophore-labeled human N-terminal SNAP-tag GnRh receptor expressed in HEK293 cells by TR-FRET assay; type: cell-based
Summary of the method: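 Frozen transiently transfected HEK293 with Tb-labelled SNAP-tag hGnRH-R, 5.6 × 10^4 cells/well in Tag-lite buffer. Green-labelled agonist 4 nM. Nonspecific wells received buserelin 10 µM. Incubated 60 min at rt, TR-FRET 520/495 nm ratio read.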

[20] = target: T3, Gonadotropin-releasing hormone receptor (Rattus norvegicus, UniProt P30969); assay: Antagonist activity at rat GnRH receptor expressed in CHO-K1 cells assessed as inhibition of buserelin-induced response preincubated for 20 mins followed by buserelin addition and measured after 60 mins by TR-FRET assay; type: cell-based
T3 sequence (P30969 whole entry): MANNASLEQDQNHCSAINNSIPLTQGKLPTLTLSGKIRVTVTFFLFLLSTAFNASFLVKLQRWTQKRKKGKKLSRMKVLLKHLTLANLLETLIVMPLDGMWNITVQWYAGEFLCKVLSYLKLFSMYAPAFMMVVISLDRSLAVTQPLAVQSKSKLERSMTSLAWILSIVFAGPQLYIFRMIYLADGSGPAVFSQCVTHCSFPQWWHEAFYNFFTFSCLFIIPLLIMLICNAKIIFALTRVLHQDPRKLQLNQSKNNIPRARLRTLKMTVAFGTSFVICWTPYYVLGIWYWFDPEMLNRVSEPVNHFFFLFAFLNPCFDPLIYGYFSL
Summary of the method: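 Frozen rat-receptor cells: thawed, seeded overnight in serum-containing Ham's F12, Accutase-harvested, resuspended in serum-free medium with IP1-d2, 1 h at 37 °C. 1.0 × 10^4 cells/well, 20 min compound preincubation at rt, then 1× EC80 LHRH or buserelin in HEPES stimulation buffer pH 7.4 for 60 min at 37 °C. Tb-anti-IP1 lysis (1:38), HTRF read 60 min later.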

[21] = target: Mitogen-activated protein kinase 14 (Homo sapiens, UniProt Q16539); assay: Inhibition of MAPK14 (unknown origin)
Chain of Mitogen-activated protein kinase 14 (Q16539 whole entry): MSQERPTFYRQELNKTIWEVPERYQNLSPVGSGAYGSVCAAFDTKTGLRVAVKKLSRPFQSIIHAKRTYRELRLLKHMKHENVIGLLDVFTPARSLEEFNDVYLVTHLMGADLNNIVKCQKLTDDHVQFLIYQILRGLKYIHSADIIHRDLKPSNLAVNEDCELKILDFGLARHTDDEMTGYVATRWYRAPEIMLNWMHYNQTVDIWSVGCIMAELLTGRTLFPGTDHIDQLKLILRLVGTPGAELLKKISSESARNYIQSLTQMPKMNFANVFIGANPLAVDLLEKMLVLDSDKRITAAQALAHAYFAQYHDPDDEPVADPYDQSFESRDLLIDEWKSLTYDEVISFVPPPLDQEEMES

`O=C(NCc1ncc(C(F)(F)F)cc1Cl)c1ccc2c(c1)C1(CCS(=O)(=O)CC1)[C@H](C1CC1)N2S(=O)(=O)c1ccc(F)cc1` [BAY-784] gave an ED50 (Rattus norvegicus) of 4.5 mg/kg, a Kd [1] of 0.00552 µM and a CLH [2] of 12.2 mL/min/kg. The CLH [3] was 5.33 mL/min/kg, the fraction unbound [4] was 0.014 and the CLH [5] was 6.33 mL/min/kg. For the same compound, the CLH [6] was 1.7 mL/min/kg, the Fh [7] was 65% and the IC50 [8] was greater than 10 µM. The solubility at 24 h [9] was 7.1 µg/mL (≈ 10.6 µM), the Kd [10] was 0.00983 µM and the IC50 (Cannabinoid receptor 1) was 3.4 µM. The Activity [11] was “Non-Toxic”, the Fh at 1 µM [12] was 91% and the IC50 (Cytochrome P450 3A4 [13]) was greater than 10 µM. It also gave an efflux ratio at 2 h, 2 µM [14] of 10, an IC50 (Cytochrome P450 3A4 [15]) greater than 10 µM and an Activity (Homo sapiens) of 49%. The Stabilty [16] was “Stable”, the CLint scaled at 1 µM [17] was 12.5 mL/min/kg and the IC50 [18] was 4.9 µM. The IC50 [19] was 0.027 µM, the IC50 [20] was 0.024 µM and the IC50 [21] was 10.7 µM.
